Results on ten molecules are retold here after ChEMBL document CHEMBL1158705, “Dihydrochalcones from the leaves of Pieris japonica” (2005).

The nature of assay [1]: Inhibition of concanavalin A-induced mouse T cells proliferation assessed as [3H]TdR incorporation at 10 uM […]. It counts as functional, T-cell. The method, boiled down: (§1)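 Mouse spleen cells (4 × 10^6/well) were cultured with test compound plus a selective stimulus: concanavalin A at 5 µg/mL for T cells, or E. coli LPS for B cells. Incubation was 48 h at 37 °C in 5% CO2, with a 0.25 µCi/well 3H-thymidine pulse over the final 6 h. Incorporated radioactivity was read by liquid scintillation, as the mean of triplicates, with Student t-test versus control.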
(Tetrazolium assays rely on reduction of a dye to a coloured formazan, in cell work by metabolically active cells.)

Assay [2] in a line: Inhibition of LPS-induced mouse B cells proliferation assessed as [3H]TdR incorporation at 1 uM […]. The format is functional. The method, boiled down:
as §1

The nature of assay [3]: Inhibition of concanavalin A-induced mouse T cells proliferation assessed as [3H]TdR incorporation at 0.1 uM […]. It counts as functional, T-cell. The method in brief:
as §1

Assay [4] can be described thus: Inhibition of LPS-induced mouse B cells proliferation assessed as [3H]TdR incorporation at 10 uM […]. The format is functional. The method, boiled down: as §1
The nature of assay [5]: Inhibition of concanavalin A-induced mouse T cells proliferation assessed as [3H]TdR incorporation at 1 uM […]. It counts as functional, T-cell. The method, boiled down: as §1
The nature of assay [6]: Inhibition of LPS-induced mouse B cells proliferation assessed as [3H]TdR incorporation at 0.1 uM […]. The format is functional. The method, boiled down: as §1

As to `COc1cc(O)c(C(=O)CCc2ccc(O)cc2)c(O[C@@H]2O[C@H](CO)[C@@H](O)[C@H](O)[C@H]2O)c1` [ASEBOTIN], the Activity in assay [1] stood at 79600 cpm; in assay [2] it was 40700 cpm; in assay [3], 89800 cpm; in assay [4], 35200 cpm; in assay [5], 87200 cpm; in assay [6], 47400 cpm.
As for `O=C(CCc1ccc(O)cc1)c1c(O)cc(O)cc1O[C@@H]1O[C@H](CO)[C@@H](O)[C@H](O)[C@H]1O` [PHLORIZIN], the Activity turned out to be 33000 cpm in assay [1]; 32400 cpm in assay [2]; 36100 cpm in assay [3]; 30500 cpm in assay [4]; 35500 cpm in assay [5]; 33000 cpm in assay [6].
For `COc1cc(O)c(C(=O)CCc2ccc(O)cc2)c(O)c1` [ASEBOGENIN], the Activity in assay [1] worked out at 58400 cpm; in assay [2], 28300 cpm; in assay [3], 79300 cpm; in assay [4], 34100 cpm; in assay [5] it was 80300 cpm; in assay [6], 32500 cpm.
`COc1cc(O)c(C(=O)CCc2ccc(O)cc2)c(O[C@@H]2O[C@H](CO)[C@@H](O)C(=O)[C@H]2O)c1`: the Activity in assay [1] worked out at 32000 cpm; in assay [2], 35000 cpm; in assay [3] it was 38300 cpm; in assay [4], 16400 cpm; in assay [5] it was 26700 cpm; in assay [6], 34200 cpm.
As for `COc1cc(O)c(C(=O)CCc2ccc(O)cc2)c(O)c1Cc1c(OC)cc(O)c(C(=O)CCc2ccc(O)cc2)c1O` [PIEROTIN A], the Activity in assay [1] was 22600 cpm; in assay [2], 32700 cpm; in assay [3], 75400 cpm; in assay [4] it was 36500 cpm; in assay [5], 75000 cpm; in assay [6] it was 38100 cpm.
Take `COc1c(O[C@@H]2O[C@H](CO)[C@@H](O)[C@H](O)[C@H]2O)cc(C(=O)CCc2ccc(O)cc2)cc1O[C@@H]1O[C@H](CO)[C@@H](O)[C@H](O)[C@H]1O`: the Activity came to 74100 cpm in assay [1]; 22800 cpm in assay [2]; 84800 cpm in assay [3]; 24600 cpm in assay [4]; 74100 cpm in assay [5]; 30900 cpm in assay [6].
Take `O=C(CCc1ccc(O)cc1)c1c(O)cc(O)cc1O` [PHLORETIN]: the Activity in assay [1] is 69400 cpm; in assay [2], 29300 cpm; in assay [3], 63900 cpm; in assay [4] it was 30700 cpm; in assay [5], 75700 cpm; in assay [6], 32700 cpm.
`COc1cc(O)c(C(=O)CCc2ccc(O)cc2)c2oc3cc(O)c(O)cc3c12` [PIEROTIN B]: the Activity came to 10800 cpm in assay [1]; 28600 cpm in assay [2]; 76200 cpm in assay [3]; 3940 cpm in assay [4]; 59000 cpm in assay [5]; 22800 cpm in assay [6].
As for `COc1cc(O)c(C(=O)CCc2ccc(O)cc2)c(O[C@@H]2O[C@H](CO)[C@@H](O)[C@H](O)[C@H]2OC(C)=O)c1`, the Activity in assay [1] came out at 70100 cpm; in assay [2] it was 45000 cpm; in assay [3], 83300 cpm; in assay [4] it was 29800 cpm; in assay [5], 81600 cpm; in assay [6] it was 46600 cpm.
For the molecule `COc1cc(O)c(C(=O)CCc2ccc(O)c(O)c2)c(O[C@@H]2O[C@H](CO)[C@@H](O)[C@H](O)[C@H]2O)c1`, the Activity in assay [1] turned out to be 33000 cpm; in assay [2], 22100 cpm; in assay [3], 66700 cpm; in assay [4] it was 24000 cpm; in assay [5], 71400 cpm; in assay [6], 22200 cpm.
